According to PMC2993511 (Biochemical pharmacology, 2010):
Entries after “also recorded” stand apart in the source; their conditions may differ.

Columns and labels:
Naïve CHO cells = assay: [35S]GTPγS binding in naïve CHO cells; type: biochemical, Chinese hamster; details: not transfected with MOR or DOR, data not shown
Summary of the method: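 Untransfected CHO cell membranes, a receptor-free control. Tested with 0.1 nM [35S]GTPγS and 3 μM GDP in HEPES pH 7.4 buffer at 30°C. Extract and DAMGO were added. Nonspecific binding was subtracted using 10 μM unlabeled GTPγS. Read-out was filtration plus scintillation counting.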

MOR [1] = biological target: T1, MOR (Homo sapiens, UniProt P35372); assay: Receptor binding assay, displacement of [3H]DAMGO
DOR [2] = biological target: T2, DOR (Homo sapiens, UniProt P41143); assay: Receptor binding assay, displacement of [3H]deltorphin
DOR [3] = biological target: T2, DOR; assay: [35S]GTPγS binding assay, CHO-DOR membranes; type: biochemical
MOR [4] = biological target: T1, MOR; assay: [35S]GTPγS binding assay, CHO-MOR membranes; type: biochemical
Summary of the method: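 Human MOR stably expressed in CHO cells (G418 selection); membranes homogenised on ice and spun at 20,000 g. 20 μg protein incubated with 0.1 nM [35S]GTPγS, 3 μM GDP, Mg2+ and Na+ in HEPES pH 7.4, 1 hr, 30°C. DAMGO was the positive control. Nonspecific binding was taken with 10 μM unlabeled GTPγS. Filter-bound radioactivity was counted and expressed as percent stimulation above basal.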

T2 sequence (P41143 whole entry): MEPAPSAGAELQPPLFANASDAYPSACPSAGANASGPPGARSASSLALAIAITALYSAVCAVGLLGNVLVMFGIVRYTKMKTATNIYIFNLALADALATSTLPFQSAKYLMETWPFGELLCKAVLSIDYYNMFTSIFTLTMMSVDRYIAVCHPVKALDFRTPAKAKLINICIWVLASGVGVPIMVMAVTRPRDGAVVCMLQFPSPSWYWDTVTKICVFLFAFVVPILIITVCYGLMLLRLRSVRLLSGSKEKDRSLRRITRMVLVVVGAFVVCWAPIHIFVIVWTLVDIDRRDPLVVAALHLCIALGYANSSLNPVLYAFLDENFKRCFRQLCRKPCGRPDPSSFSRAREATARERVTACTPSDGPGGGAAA
T1 sequence (P35372 whole entry): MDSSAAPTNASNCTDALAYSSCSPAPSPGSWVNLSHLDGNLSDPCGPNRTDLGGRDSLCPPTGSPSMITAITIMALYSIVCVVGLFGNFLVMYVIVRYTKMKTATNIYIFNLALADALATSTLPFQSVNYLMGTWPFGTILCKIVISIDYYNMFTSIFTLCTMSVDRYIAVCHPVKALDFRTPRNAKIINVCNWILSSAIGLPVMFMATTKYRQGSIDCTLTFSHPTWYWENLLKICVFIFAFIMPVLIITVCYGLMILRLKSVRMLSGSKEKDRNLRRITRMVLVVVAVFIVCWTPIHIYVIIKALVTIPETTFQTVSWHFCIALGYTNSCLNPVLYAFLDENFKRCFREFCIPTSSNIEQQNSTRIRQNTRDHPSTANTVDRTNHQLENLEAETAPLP

Row | Compound | IC50 (MOR [1]) [µM] | Ki (MOR [1]) [µM] | IC50 (DOR [2]) [µM] | Ki (DOR [2]) [µM] | also measured
1 | C=CCN1C[C@H](C)N([C@H](c2ccc(C(=O)N(CC)CC)cc2)c2cccc(OC)c2)C[C@H]1C [SNC-80] |  |  |  |  | stimulation of [35S]GTPγS binding in naïve CHO cells (Naïve CHO cells): not stimulated
2 | O=c1cc(-c2ccc(O)cc2)oc2cc(O)cc(O)c12 [apigenin] | 35.8 ± 7.81 | 16.2 ± 3.16 | > 50 |  | 
3 | COc1ccc(-c2oc3cc(OC)c(OC)c(O)c3c(=O)c2OC)cc1O [casticin] | 2.84 ± 0.707 | 1.14 ± 0.167 | 2.05 ± 0.631 | 1.29 ± 0.44 | EC50 (DOR [3]): 15.3 ± 6.32 µM; Emax (DOR [3]; read-out: DOR Emax, stimulation of [35S]GTPγS binding): 74.6 ± 18.2%; activation of MOR (MOR [4]): did not activate
4 | COc1c(-c2ccc(O)cc2)oc2cc(O)cc(O)c2c1=O [isokaempferide] |  |  | 22.8 ± 14 | 12.9 ± 7.92 | affinity for MOR (MOR [1]): no significant affinity
5 | O=c1cc(-c2ccc(O)c(O)c2)oc2cc(O)cc(O)c12 [luteolin] | 43.3 ± 13.2 | 13.4 ± 4.06 | 16.8 ± 4.87 | 9.53 ± 2.73 | 
6 | N,N-diallyl-Tyr-Aib-Aib-Phe-Leu-OH [ICI 174,864, reference compound] |  |  |  |  | effect on casticin stimulated [35S]GTPγS binding (DOR [3]; casticin 10 and 50 μM, ICI 174,864 10 μM): inhibited; also recorded: blocked
7 | [D-Ala^2,N-MePhe^4-Glyol^5]enkephalin [DAMGO] |  |  |  |  | stimulation of [35S]GTPγS binding in naïve CHO cells (Naïve CHO cells): not stimulated
